Reference: paper PMC9933479 (ACS Omega, 2023)
Read-outs that look alike come from different tables or passages of the source.

What was measured:
Test in all cases: MTT assay, cytotoxicity/growth inhibition
A549 (lung carcinoma) = format: cell-based, human; conditions: Homo sapiens; for inhibition at 20 µM: A549, 48 h; for IC50: A549
In short: (§1)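 Cells were grown in RPMI (A549, HCT-116, PC-3) or DMEM (MCF-7) with 10% FBS at 37 °C and 5% CO2. Seeding per well was […] and PC-3 8 × 10^4 cells. […] MTT 250 μg/mL, 4 h; DMSO; A570; triplicate; mean ± SE.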

[1] = test system: HCT-116 (colon carcinoma); format: cell-based; conditions: Homo sapiens; for inhibition at 20 µM: HCT-116, 48 h, read-out: Cytotoxic Activity (% Growth Inhibition); for IC50: HCT-116
In short: as §1

[2] = test system: PC-3 (prostate carcinoma); format: cell-based; conditions: Homo sapiens; for inhibition at 20 µM: 48 h, read-out: Cytotoxic Activity (% Growth Inhibition)
In short: as §1

MCF-7 (breast carcinoma) = format: cell-based; conditions: Homo sapiens; for inhibition at 20 µM: MCF7, 48 h, read-out: Cytotoxic Activity (% Growth Inhibition); for IC50: MCF7
In short: as §1

[3] = read-out: Cytotoxic Activity (% Growth Inhibition), A549, 20 μM concentration, MTT, 48 h

Compound	inhibition at 20 µM (A549 (lung carcinoma); [3]) [%]	inhibition at 20 µM [1] [%]	inhibition at 20 µM [2] [%]	inhibition at 20 µM (MCF-7 (breast carcinoma)) [%]	IC50 (A549 (lung carcinoma)) [µM]	IC50 [1] [µM]	IC50 [2] [µM]	IC50 (MCF-7 (breast carcinoma)) [µM]	inhibition at 20 µM (A549 (lung carcinoma); read-out: Cytotoxic Activity (% Growth Inhibition)) [%]
Cc1ccc(CC(=O)OCC2=CCC3[C@]4(C)COC(c5ccccc5)O[C@@H]4CC[C@@]3(C)[C@@H]2/C=C/C2=CCOC2=O)cc1 (stereo partly drawn) [Compound 8t, ((4aR,6aR,7S,10bR)-6a,10b-Dimethyl-7-((E)-2-(2-oxo-2,5-dihydrofuran-3-yl)vinyl)-3-phenyl-4a,5,6,6a,7,10,10a,10b-octahydro-1H-naphtho[2,1-d][1,3]dioxin-8-yl)methyl 2-(p-Tolyl)acetate]	48.9 ± 0.73	45.9 ± 0.86	69.5 ± 0.74	27 ± 0.29	–	–	–	–	–
C[C@@]12COC(c3ccccc3)O[C@@H]1CC[C@]1(C)C2CC=C(COC(=O)Cc2ccc(Cl)cc2)[C@H]1/C=C/C1=CCOC1=O (stereo partly drawn) [Compound 8q, ((4aR,6aR,7S,10bR)-6a,10b-Dimethyl-7-((E)-2-(2-oxo-2,5-dihydrofuran-3-yl)vinyl)-3-phenyl-4a,5,6,6a,7,10,10a,10b-octahydro-1H-naphtho[2,1-d][1,3]dioxin-8-yl)methyl 2-(4-Chlorophenyl)acetate]	11 ± 1	36.1 ± 0.96	39 ± 0.82	46 ± 0.72	–	–	–	–	–
C[C@]1(CO)C2CC=C(COC(=O)c3ccc(Br)cc3F)[C@@H](/C=C/C3=CCOC3=O)[C@]2(C)CC[C@H]1O (stereo partly drawn) [Compound 9m, ((1S,5R,6R,8aR)-6-Hydroxy-5-(hydroxymethyl)-5,8a-dimethyl-1-((E)-2-(2-oxo-2,5-dihydrofuran-3-yl)vinyl)-1,4,4a,5,6,7,8,8a-octahydronaphthalen-2-yl)methyl 4-Bromo-2-fluorobenzoate]	14.9 ± 0.24	23.1 ± 0.84	78.9 ± 0.96	8 ± 0.85	> 20	> 20	7.6	> 20	–
C[C@@]12COC(c3ccccc3)O[C@@H]1CC[C@]1(C)C2CC=C(COC(=O)c2ccccc2C(F)(F)F)[C@H]1/C=C/C1=CCOC1=O (stereo partly drawn) [Compound 8n, ((4aR,6aR,7S,10bR)-6a,10b-Dimethyl-7-((E)-2-(2-oxo-2,5-dihydrofuran-3-yl)vinyl)-3-phenyl-4a,5,6,6a,7,10,10a,10b-octahydro-1H-naphtho[2,1-d][1,3]dioxin-8-yl)methyl 2-(Trifluoromethyl)benzoate]	18 ± 1.4	31.3 ± 0.89	55 ± 0.56	55 ± 0.69	–	–	–	–	–
C[C@@]12COC(c3ccccc3)O[C@@H]1CC[C@]1(C)C2CC=C(COC(=O)c2ccc(Br)cc2F)[C@H]1/C=C/C1=CCOC1=O (stereo partly drawn) [Compound 8m, ((4aR,6aR,7S,10bR)-6a,10b-Dimethyl-7-((E)-2-(2-oxo-2,5-dihydrofuran-3-yl)vinyl)-3-phenyl-4a,5,6,6a,7,10,10a,10b-octahydro-1H-naphtho[2,1-d][1,3]dioxin-8-yl)methyl 4-Bromo-2-fluorobenzoate]	–	30.4 ± 0.9	0	44 ± 0.24	–	–	–	–	–
C[C@]1(CO)C2CC=C(COC(=O)Cc3ccccc3)[C@@H](/C=C/C3=CCOC3=O)[C@]2(C)CC[C@H]1O (stereo partly drawn) [Compound 9o, ((1S,5R,6R,8aR)-6-Hydroxy-5-(hydroxymethyl)-5,8a-dimethyl-1-((E)-2-(2-oxo-2,5-dihydrofuran-3-yl)vinyl)-1,4,4a,5,6,7,8,8a-octahydronaphthalen-2-yl)methyl 2-Phenylacetate]	–	0	15 ± 0.72	29.2 ± 0.29	–	–	–	–	43.4 ± 0.19
CCCCCCCC(=O)OCC1=CCC2[C@]3(C)COC(c4ccccc4)O[C@@H]3CC[C@@]2(C)[C@@H]1/C=C/C1=CCOC1=O (stereo partly drawn) [Compound 8w, ((4aR,6aR,7S,10bR)-6a,10b-Dimethyl-7-((E)-2-(2-oxo-2,5-dihydrofuran-3-yl)vinyl)-3-phenyl-4a,5,6,6a,7,10,10a,10b-octahydro-1H-naphtho[2,1-d][1,3]dioxin-8-yl)methyl Octanoate]	70.7 ± 0.73	40.5 ± 0.91	49 ± 0.85	51 ± 0.96	8.4	> 20	> 20	20	–
C[C@@]12COC(c3ccccc3)O[C@@H]1CC[C@]1(C)C2CC=C(COC(=O)c2cccc(Cl)c2)[C@H]1/C=C/C1=CCOC1=O (stereo partly drawn) [Compound 8d, ((4aR,6aR,7S,10bR)-6a,10b-Dimethyl-7-((E)-2-(2-oxo-2,5-dihydrofuran-3-yl)vinyl)-3-phenyl-4a,5,6,6a,7,10,10a,10b-octahydro-1H-naphtho[2,1-d][1,3]dioxin-8-yl)methyl 3-Chlorobenzoate]	30.11 ± 0.11	0	0	2.4 ± 0.084	–	–	–	–	–
C[C@@]12COC(c3ccccc3)O[C@@H]1CC[C@]1(C)C2CC=C(COC(=O)Cc2ccc(F)cc2)[C@H]1/C=C/C1=CCOC1=O (stereo partly drawn) [Compound 8p, ((4aR,6aR,7S,10bR)-6a,10b-Dimethyl-7-((E)-2-(2-oxo-2,5-dihydrofuran-3-yl)vinyl)-3-phenyl-4a,5,6,6a,7,10,10a,10b-octahydro-1H-naphtho[2,1-d][1,3]dioxin-8-yl)methyl 2-(4-Fluorophenyl)acetate]	17 ± 1.7	20.6 ± 0.95	77 ± 0.86	0	> 20	> 20	8	> 20	–
COc1ccc(CC(=O)OCC2=CCC3[C@]4(C)COC(c5ccccc5)O[C@@H]4CC[C@@]3(C)[C@@H]2/C=C/C2=CCOC2=O)cc1 (stereo partly drawn) [Compound 8s, ((4aR,6aR,7S,10bR)-6a,10b-Dimethyl-7-((E)-2-(2-oxo-2,5-dihydrofuran-3-yl)vinyl)-3-phenyl-4a,5,6,6a,7,10,10a,10b-octahydro-1H-naphtho[2,1-d][1,3]dioxin-8-yl)methyl 2-(4-Methoxyphenyl)acetate]	78 ± 0.97	22.1 ± 0.44	75 ± 0.93	54 ± 0.53	6.6	> 20	5.9	16.9	–
C[C@@]12COC(c3ccccc3)O[C@@H]1CC[C@]1(C)C2CC=C(COC(=O)Cc2ccc(Cl)c(Cl)c2)[C@H]1/C=C/C1=CCOC1=O (stereo partly drawn) [Compound 8v, ((4aR,6aR,7S,10bR)-6a,10b-Dimethyl-7-((E)-2-(2-oxo-2,5-dihydrofuran-3-yl)vinyl)-3-phenyl-4a,5,6,6a,7,10,10a,10b-octahydro-1H-naphtho[2,1-d][1,3]dioxin-8-yl)methyl 2-(3,4-Dichlorophenyl)acetate]	41.6 ± 0.98	12.5 ± 0.78	70.3 ± 0.54	34 ± 0.28	> 20	> 20	8.4	> 20	–
C[C@]1(CO)C2CC=C(COC(=O)c3ccoc3)[C@@H](/C=C/C3=CCOC3=O)[C@]2(C)CC[C@H]1O (stereo partly drawn) [Compound 9g, ((1S,5R,6R,8aR)-6-Hydroxy-5-(hydroxymethyl)-5,8a-dimethyl-1-((E)-2-(2-oxo-2,5-dihydrofuran-3-yl)vinyl)-1,4,4a,5,6,7,8,8a-octahydronaphthalen-2-yl)methyl Furan-3-carboxylate]	63.58 ± 0.08	11.28 ± 0.1	11 ± 0.22	0	–	–	–	–	–
CCCCCCCC(=O)OCC1=CCC2[C@](C)(CO)[C@H](O)CC[C@@]2(C)[C@@H]1/C=C/C1=CCOC1=O (stereo partly drawn) [Compound 9w, ((1S,5R,6R,8aR)-6-Hydroxy-5-(hydroxymethyl)-5,8a-dimethyl-1-((E)-2-(2-oxo-2,5-dihydrofuran-3-yl)vinyl)-1,4,4a,5,6,7,8,8a-octahydronaphthalen-2-yl)methyl Octanoate]	16.8 ± 0.93	23.9 ± 0.58	67 ± 0.75	25 ± 0.36	–	–	–	–	–
CCCCCCCCCC(=O)OCC1=CCC2[C@](C)(CO)[C@H](O)CC[C@@]2(C)[C@@H]1/C=C/C1=CCOC1=O (stereo partly drawn) [Compound 9x, ((1S,5R,6R,8aR)-6-Hydroxy-5-(hydroxymethyl)-5,8a-dimethyl-1-((E)-2-(2-oxo-2,5-dihydrofuran-3-yl)vinyl)-1,4,4a,5,6,7,8,8a-octahydronaphthalen-2-yl)methyl Decanoate]	23.2 ± 0.74	2.7 ± 0.51	24 ± 0.83	46 ± 0.84	–	–	–	–	–
C[C@@]12COC(c3ccccc3)O[C@@H]1CC[C@]1(C)C2CC=C(COC(=O)c2cccc(I)c2)[C@H]1/C=C/C1=CCOC1=O (stereo partly drawn) [Compound 8f, ((4aR,6aR,7S,10bR)-6a,10b-Dimethyl-7-((E)-2-(2-oxo-2,5-dihydrofuran-3-yl)vinyl)-3-phenyl-4a,5,6,6a,7,10,10a,10b-octahydro-1H-naphtho[2,1-d][1,3]dioxin-8-yl)methyl 3-Iodobenzoate]	30.98 ± 0.25	33.25 ± 0.11	0	0	–	–	–	–	–
COc1cc(C(=O)OCC2=CCC3[C@](C)(CO)[C@H](O)CC[C@@]3(C)[C@@H]2/C=C/C2=CCOC2=O)cc(OC)c1OC (stereo partly drawn) [Compound 9k, ((1S,5R,6R,8aR)-6-Hydroxy-5-(hydroxymethyl)-5,8a-dimethyl-1-((E)-2-(2-oxo-2,5-dihydrofuran-3-yl)vinyl)-1,4,4a,5,6,7,8,8a-octahydronaphthalen-2-yl)methyl 3,4,5-Trimethoxybenzoate]	29.4 ± 0.82	19.8 ± 0.68	–	41 ± 0.87	–	–	–	–	–
